{"source": "ChEMBL document CHEMBL3124880", "about": "“4-(3-Chloro-5-(trifluoromethyl)pyridin-2-yl)-N-(4-methoxypyridin-2-yl)piperazine-1-carbothioamide (ML267), a potent inhibitor of bacterial phosphopantetheinyl transferase that attenuates secondary metabolism and thwarts bacterial growth” (J Med Chem, 2014)", "key": {"[1]": {"test": "AUC (infinity) in CD-1 mouse at 30 mg/kg, ip", "assay_type": "ADME, organism-based", "design": "time infinity, dose 30 mg/kg, route intraperitoneal", "details": "plasma", "in_short": "(§1)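 Male CD1 mice, 6–8 weeks old. Dosed iv at 3 mg/kg or ip at 30 mg/kg as a solution in 5% DMSO/10% Solutol in water. Plasma sampled in triplicate at eight time points over 24 h.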"}, "Liver microsome [2]": {"system": "Liver microsome", "test": "Metabolic stability in mouse liver microsomes measured over 1 hr in absence of NADPH"}, "Staphylococcus aureus [3]": {"system": "Staphylococcus aureus", "test": "Antibacterial activity against Staphylococcus aureus BK2395 assessed as growth inhibition in presence of calf serum", "assay_type": "functional"}, "[4]": {"test": "Chemical stability of the compound in HEPES buffer at room temperature measured over 48 hrs by LC/MS analysis", "assay_type": "physicochemical", "in_short": "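Compound held in aqueous media over pH 2–9 and in PBS and HEPES buffers, then monitored for degradation.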"}, "[5]": {"test": "Half life in CD-1 mouse at 30 mg/kg, ip", "assay_type": "ADME, organism-based", "design": "dose 30 mg/kg, route intraperitoneal", "details": "in vivo", "in_short": "as §1"}, "Escherichia coli [6]": {"system": "Escherichia coli", "test": "Antibacterial activity against Escherichia coli JW0451 containing lesion in acrB locus assessed as growth inhibition at 12.5 ug/mL after 16 to 20 hrs by broth dilution method", "assay_type": "functional, organism-based", "in_short": "(§2)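 E. coli BW25113 (wild type) and JW0451 (ΔacrB) tested by broth dilution in cation-adjusted Mueller Hinton II, ~1×10^3 cfu, 16–20 h. Growth shown with resazurin. Checkerboard combination with the efflux inhibitor PAβN in the wild type.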"}, "[7]": {"test": "Volume of distribution in CD-1 mouse at 3 mg/kg, iv", "assay_type": "ADME, organism-based", "design": "dose 3 mg/kg, route intravenous", "details": "in vivo", "in_short": "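Male CD1 mice, 6–8 weeks old, given 3 mg/kg iv as a solution in 5% DMSO/10% Solutol in water. Plasma sampled at eight time points over 24 h, in triplicate; MRT defined as time to eliminate 63.2% of the iv dose.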"}, "Bacillus subtilis [8]": {"system": "Bacillus subtilis", "test": "Antibacterial activity against Bacillus subtilis OKB105 assessed as effect on doubling time in log phase at 0.53 to 1.1 ug/mL after 28 hrs", "assay_type": "functional, organism-based", "in_short": "(§3)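 B. subtilis OKB105 cultured with compound at 0.53 or 1.1 µg/mL against a vehicle control. Culture density and surfactin titer sampled periodically over 28 h.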"}, "Bacillus subtilis [9]": {"system": "Bacillus subtilis", "test": "Antibacterial activity against Bacillus subtilis 168 assessed as growth inhibition after 16 to 20 hrs by resazurin dye-based assay", "assay_type": "functional", "details": "subsp. subtilis str. 168", "in_short": "(§4)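 Broth microdilution. Test article from 1 μL DMSO in 50 μL cation-adjusted Mueller Hinton II (bacteria) or RPMI 1640 (fungi), plus ~1×10^3 cfu inoculum in the same medium. Incubated 16–20 h at 30–37 °C (48 h for fungi). MIC scored visually as the first well without growth; resazurin added for imaging.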"}, "Bacillus subtilis [10]": {"system": "Bacillus subtilis", "test": "Antibacterial activity against Bacillus subtilis OKB105 assessed as growth inhibition at 1.7 ug/mL after 16 to 20 hrs by resazurin dye-based assay", "assay_type": "functional, organism-based"}, "Candida albicans": {"system": "Candida albicans", "test": "Antifungal activity against fluconazole-sensitive Candida albicans ATCC 90028 assessed as growth inhibition at 0.8 to 100 ug/mL after 48 hrs by resazurin dye-based assay", "assay_type": "functional, organism-based", "in_short": "as §4"}, "Escherichia coli [11]": {"system": "Escherichia coli", "test": "Antibacterial activity against Escherichia coli K-12 assessed as growth inhibition at 0.8 to 100 ug/mL after 16 to 20 hrs by resazurin dye-based assay", "assay_type": "functional, organism-based", "in_short": "as §4"}, "Staphylococcus aureus [12]": {"system": "Staphylococcus aureus", "test": "Antibacterial activity against methicillin-sensitive Staphylococcus aureus ATCC 6538 assessed as growth inhibition at 0.8 to 100 ug/mL after 16 to 20 hrs by resazurin dye-based assay", "assay_type": "functional, organism-based", "in_short": "as §4"}, "[13]": {"test": "Cmax in CD-1 mouse at 30 mg/kg, ip", "assay_type": "ADME, organism-based", "design": "dose 30 mg/kg, route intraperitoneal", "details": "in vivo", "in_short": "as §1"}, "[14]": {"test": "Permeability of the compound by PAMPA", "assay_type": "physicochemical"}, "[15]": {"molecular_target": "T1, L-aminoadipate-semialdehyde dehydrogenase-phosphopantetheinyl transferase (Homo sapiens) (UniProt Q9NRN7)", "T1 sequence (whole entry)": "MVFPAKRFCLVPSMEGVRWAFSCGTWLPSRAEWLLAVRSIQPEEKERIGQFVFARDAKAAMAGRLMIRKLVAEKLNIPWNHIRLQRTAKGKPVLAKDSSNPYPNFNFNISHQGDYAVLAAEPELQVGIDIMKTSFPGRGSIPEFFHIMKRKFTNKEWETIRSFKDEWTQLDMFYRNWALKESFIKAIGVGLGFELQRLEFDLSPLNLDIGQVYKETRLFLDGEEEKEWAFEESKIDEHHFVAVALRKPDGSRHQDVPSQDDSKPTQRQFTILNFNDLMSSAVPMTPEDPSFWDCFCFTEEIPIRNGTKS", "test": "Inhibition of human PPTase up to 125 uM by gel-based fluorescence assay"}, "Escherichia coli [16]": {"system": "Escherichia coli", "test": "Antibacterial activity against wild type Escherichia coli BW25113 assessed as growth inhibition at 1.8 to 250 ug/mL after 16 to 20 hrs by broth dilution method", "assay_type": "functional", "in_short": "as §2"}, "Escherichia coli [17]": {"system": "Escherichia coli", "test": "Antibacterial activity against wild type Escherichia coli BW25113 assessed as growth inhibition at 1.8 to 250 ug/mL after 16 to 20 hrs by broth dilution method in presence of AcrAB-TolC inhibitor phenylarginine-beta-napthamide", "assay_type": "functional", "in_short": "as §2"}, "Bacillus subtilis [18]": {"system": "Bacillus subtilis", "test": "Antibacterial activity against Bacillus subtilis HM489 assessed as growth inhibition at 1.7 ug/mL after 16 to 20 hrs by resazurin dye-based assay", "assay_type": "functional, organism-based", "in_short": "as §4"}, "Bacillus subtilis [19]": {"system": "Bacillus subtilis", "test": "Antibacterial activity against Bacillus subtilis OKB105 assessed as inhibition of surfactin production after 28 hrs by LC-MS analysis", "assay_type": "functional, organism-based", "in_short": "as §3"}, "Liver microsome [20]": {"system": "Liver microsome", "test": "Drug metabolism in human liver microsomes assessed as GSH adduct formation at 50 uM after 60 mins by LC-MS/MS analysis in presence of NADPH", "assay_type": "ADME", "details": "1 h"}, "Escherichia coli [21]": {"system": "Escherichia coli", "test": "Antibacterial activity against Escherichia coli BW25113 assessed as growth inhibition at 0.8 to 100 ug/mL after 16 to 20 hrs by resazurin dye-based assay", "assay_type": "functional", "in_short": "as §4"}, "[22]": {"test": "Protein binding in plasma (unknown origin) by equilibrium dialysis", "assay_type": "ADME, cell-free"}, "[23]": {"test": "Half life in CD-1 mouse at 3 mg/kg, iv", "assay_type": "ADME, organism-based", "design": "dose 3 mg/kg, route intravenous", "details": "in vivo", "in_short": "as §1"}}, "note": "Active and inactive are the calls of the source.", "data": [{"compound": "COc1ccnc(NC(=S)N2CCN(c3ncc(C(F)(F)F)cc3Cl)CC2)c1", "values": [{"measurement": "AUC(0-inf)", "setting": "[1]", "result": 68900, "unit": "ng·h/mL"}, {"measurement": "Stability", "setting": "Liver microsome [2]", "result": "Stable"}, {"measurement": "MIC", "setting": "Staphylococcus aureus [3]", "result": "> 57", "unit": "µM"}, {"measurement": "Stability", "setting": "[4]", "result": "Stable"}, {"measurement": "half-life", "setting": "[5]", "result": 2, "unit": "h"}, {"measurement": "growth inhibition (GI)", "setting": "Escherichia coli [6]", "result": "Active"}, {"measurement": "Vd", "setting": "[7]", "result": 1.5, "unit": "L/kg"}, {"measurement": "Activity", "setting": "Bacillus subtilis [8]", "result": "inactive"}, {"measurement": "MIC", "setting": "Bacillus subtilis [9]", "result": 2, "unit": "µg/mL"}, {"measurement": "growth inhibition (GI)", "setting": "Bacillus subtilis [10]", "result": "Active"}, {"measurement": "growth inhibition (GI)", "setting": "Candida albicans", "result": "inactive"}, {"measurement": "growth inhibition (GI)", "setting": "Escherichia coli [11]", "result": "inactive"}, {"measurement": "growth inhibition (GI)", "setting": "Staphylococcus aureus [12]", "result": "Active"}, {"measurement": "Cmax", "setting": "[13]", "result": 17600, "unit": "ng/mL"}, {"measurement": "permeability", "setting": "[14]", "result": 1120, "unit": "×10⁻⁶ cm/s"}, {"measurement": "inhibition", "setting": "[15]", "result": "inactive"}, {"measurement": "growth inhibition (GI)", "setting": "Escherichia coli [16]", "result": "inactive"}, {"measurement": "growth inhibition (GI)", "setting": "Escherichia coli [17]", "result": "Active"}, {"measurement": "growth inhibition (GI)", "setting": "Bacillus subtilis [18]", "result": "Active"}, {"measurement": "inhibition", "setting": "Bacillus subtilis [19]", "result": "Dose-dependent effect"}, {"measurement": "Drug metabolism", "setting": "Liver microsome [20]", "result": "Not Active"}, {"measurement": "growth inhibition (GI)", "setting": "Escherichia coli [21]", "result": "inactive"}, {"measurement": "PPB", "setting": "[22]", "result": 98.6, "unit": "%"}, {"measurement": "half-life", "setting": "[23]", "result": 2.4, "unit": "h"}]}]}
